Reference: ChEMBL document CHEMBL3580589, “Discovery of Quinazoline-Based Fluorescent Probes to α1-Adrenergic Receptors” (ACS Med Chem Lett, 2015)
The source made the active and inactive calls. No cut-off for these calls is given here.

Experiments:
[1] = biological target: T1, Alpha-1A adrenergic receptor (Homo sapiens) (UniProt P35348); assay: Binding affinity to alpha-1A adrenergic receptor (unknown origin) transfected in HEK293A cells at 15 nM measured 5 mins post wash out by DiD dye-based confocal microscopic analysis in presence of alpha1 adrenergic receptor antagonist tamsulosin; type: cell-based; conditions: HEK293-A
T1 sequence (whole entry): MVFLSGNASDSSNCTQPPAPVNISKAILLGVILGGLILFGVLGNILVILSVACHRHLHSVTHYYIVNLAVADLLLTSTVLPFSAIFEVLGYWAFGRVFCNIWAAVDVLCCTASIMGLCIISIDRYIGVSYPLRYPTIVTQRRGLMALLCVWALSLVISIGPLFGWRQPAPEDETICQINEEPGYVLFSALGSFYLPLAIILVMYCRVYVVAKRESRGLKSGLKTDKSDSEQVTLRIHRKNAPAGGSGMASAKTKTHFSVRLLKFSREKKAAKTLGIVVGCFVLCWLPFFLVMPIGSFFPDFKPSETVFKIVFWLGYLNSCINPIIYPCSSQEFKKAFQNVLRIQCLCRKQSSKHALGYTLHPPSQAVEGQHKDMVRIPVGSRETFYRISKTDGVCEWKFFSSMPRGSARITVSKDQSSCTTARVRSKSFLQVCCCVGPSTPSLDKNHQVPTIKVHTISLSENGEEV
Outline: (§1)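 α1A-AR- or α1D-AR-transfected HEK293A cells were incubated with the probe at 15 nM, DiD and tamsulosin at 300 nM as competitor for 5 min at 37 °C. Cells were washed immediately and imaged by confocal microscopy at identical exposure.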

[2] = Drug uptake in plasma membrane of HEK293A cells transfected with alpha-1D adrenergic receptor at 50 nM measured 5 mins post wash out by DiD dye-based confocal microscopic analysis; type: ADME, cell membranes; conditions: human, hek293-a, 0.05 µM
Outline: (§2)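 α1A-AR- or α1D-AR-transfected HEK293A cells, or untransfected HEK293A cells as the receptor-free control, were incubated with the probe plus DiD (red, colocalization) for 5 min at 37 °C. Probe signal was compared with the DiD-stained surface for subcellular localization by fluorescence microscopy.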

[3] = Drug uptake in cytoplasm of HEK293A cells transfected with alpha-1D adrenergic receptor at 50 nM measured 5 mins post wash out by DiD dye-based confocal microscopic analysis; type: ADME, cell-based; conditions: human, hek293-a, 0.05 µM; outline: as §2
[4] = biological target: T2, Alpha-1D adrenergic receptor (Homo sapiens) (UniProt P25100); assay: Binding affinity to alpha-1D adrenergic receptor (unknown origin) transfected in HEK293A cells at 15 nM measured 5 mins post wash out by DiD dye-based confocal microscopic analysis; type: cell-based; conditions: HEK293-A
T2 sequence (whole entry): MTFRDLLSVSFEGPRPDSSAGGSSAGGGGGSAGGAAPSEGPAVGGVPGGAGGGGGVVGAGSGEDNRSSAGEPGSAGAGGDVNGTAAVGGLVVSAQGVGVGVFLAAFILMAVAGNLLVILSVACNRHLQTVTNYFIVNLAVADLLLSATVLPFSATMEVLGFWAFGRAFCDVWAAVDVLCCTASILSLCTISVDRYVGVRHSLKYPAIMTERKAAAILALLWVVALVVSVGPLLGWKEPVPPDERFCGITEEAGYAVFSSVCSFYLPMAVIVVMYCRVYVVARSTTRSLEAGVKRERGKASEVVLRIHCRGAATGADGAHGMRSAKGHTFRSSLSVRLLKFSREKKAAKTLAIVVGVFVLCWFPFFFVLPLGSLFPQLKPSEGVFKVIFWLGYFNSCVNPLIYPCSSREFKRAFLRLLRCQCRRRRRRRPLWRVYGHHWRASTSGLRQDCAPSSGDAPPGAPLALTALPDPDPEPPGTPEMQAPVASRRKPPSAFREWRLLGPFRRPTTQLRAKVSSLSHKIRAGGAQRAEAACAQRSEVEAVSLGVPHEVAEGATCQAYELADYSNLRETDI
Outline: (§3)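 HEK293A cells stably transfected with α1A-AR or α1D-AR, or untransfected HEK293A cells, were incubated with the probe at 15 nM plus the membrane dye DiD for 5 min at 37 °C. Cells were washed immediately and imaged by confocal fluorescence microscopy at identical exposure times.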

[5] = biological target: T3, Alpha-1A adrenergic receptor (Homo sapiens, UniProt P35348); assay: Displacement of [3H]-Prazosin from human alpha-1A adrenergic receptor transfected in CHO cell membranes after 2 hrs by microplate scintillation counting analysis
T3 sequence (P35348 whole entry): T1 sequence (whole entry)
Outline: (§4)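 Radioligand competition binding used [3H]prazosin on membranes from CHO cells transfected with human cloned α1A-, α1B- or α1D-adrenoceptors.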

[6] = Cytotoxicity against HEK293A cells transfected with alpha-1D adrenergic receptor assessed as cell viability by sulforhodamine B assay; type: cell-based; conditions: Homo sapiens, HEK293-A
Outline: (§5)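 Standard sulforhodamine B colorimetric assay in HEK293A cells stably transfected with α1A-AR or α1D-AR.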

[7] = biological target: T1, Alpha-1A adrenergic receptor (Homo sapiens); assay: Binding affinity to alpha-1A adrenergic receptor (unknown origin) transfected in HEK293A cells at 15 nM measured 5 mins post wash out by DiD dye-based confocal microscopic analysis; type: cell-based; conditions: HEK293-A; outline: as §3
[8] = biological target: T4, Alpha-1B adrenergic receptor (Homo sapiens, UniProt P35368); assay: Displacement of [3H]-Prazosin from human alpha-1B adrenergic receptor transfected in CHO cell membranes after 2 hrs by microplate scintillation counting analysis; outline: as §4
T4 sequence (P35368 whole entry): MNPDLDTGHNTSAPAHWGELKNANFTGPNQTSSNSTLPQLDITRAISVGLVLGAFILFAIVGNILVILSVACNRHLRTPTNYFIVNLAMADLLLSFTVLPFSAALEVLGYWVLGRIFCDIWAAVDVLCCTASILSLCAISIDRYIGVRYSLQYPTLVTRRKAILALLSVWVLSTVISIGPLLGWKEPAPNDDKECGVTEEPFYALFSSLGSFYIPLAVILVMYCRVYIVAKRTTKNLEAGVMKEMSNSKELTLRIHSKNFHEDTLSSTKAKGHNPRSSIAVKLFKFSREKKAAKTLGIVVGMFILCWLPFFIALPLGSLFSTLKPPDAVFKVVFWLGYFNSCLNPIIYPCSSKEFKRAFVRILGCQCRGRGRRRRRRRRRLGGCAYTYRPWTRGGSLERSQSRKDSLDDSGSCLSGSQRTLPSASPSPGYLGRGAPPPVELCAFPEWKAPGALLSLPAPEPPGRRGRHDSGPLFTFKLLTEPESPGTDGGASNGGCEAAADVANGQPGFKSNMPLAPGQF

[9] = Drug uptake in HEK293A cells at 15 nM measured 5 mins post wash out by DiD dye-based confocal microscopic analysis; type: ADME, cell-based; conditions: human, hek293-a, 0.015 µM; outline: as §3
[10] = biological target: T2, Alpha-1D adrenergic receptor (Homo sapiens); assay: Binding affinity to alpha-1D adrenergic receptor (unknown origin) transfected in HEK293A cells at 15 nM measured 5 mins post wash out by DiD dye-based confocal microscopic analysis in presence of alpha1 adrenergic receptor antagonist tamsulosin; type: cell-based; conditions: HEK293-A; outline: as §1
[11] = Cytotoxicity against HEK293A cells transfected with alpha-1A adrenergic receptor assessed as cell viability by sulforhodamine B assay; type: cell-based; conditions: Homo sapiens, HEK293-A; outline: as §5
[12] = biological target: T5, Alpha-1D adrenergic receptor (Homo sapiens, UniProt P25100); assay: Displacement of [3H]-Prazosin from human alpha-1D adrenergic receptor transfected in CHO cell membranes after 2 hrs by microplate scintillation counting analysis; outline: as §4
T5 sequence (P25100 whole entry): T2 sequence (whole entry)

[13] = Drug uptake in plasma membrane of HEK293A cells transfected with alpha-1A adrenergic receptor at 50 nM measured 5 mins post wash out by DiD dye-based confocal microscopic analysis; type: ADME; conditions: human, hek293-a, 0.05 µM; outline: as §2
HepG2 = assay: Drug uptake in human HepG2 cells expressing low level of alpha-1 adrenergic receptor at 1 uM measured 30 mins post wash out by fluorescence assay; type: ADME, cell-based; conditions: hepg2, 0.5 h
Outline: (§6)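 PC-3 or HepG2 cells were incubated with the probe at 1 μM for 30 min at 37 °C, then washed immediately. Labelling was imaged by fluorescence microscopy, with background adjusted.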

[14] = biological target: T6, Adrenergic receptor alpha-1 (Homo sapiens) (UniProt P35348+P25100+P35368); assay: Binding affinity to alpha-1 adrenergic receptor in human PC3 cells at 1 uM measured 30 mins post wash out by fluorescence assay in presence of doxazosin; type: cell-based; conditions: PC-3
Outline: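 PC-3 cells were co-incubated with the probe at 1 μM and doxazosin at 10 μM for 30 min at 37 °C, then washed immediately. Displacement of labelling was imaged by fluorescence microscopy.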

[15] = biological target: T1, Alpha-1A adrenergic receptor (Homo sapiens); assay: Binding affinity to alpha-1A adrenergic receptor (unknown origin) transfected in HEK293A cells at 50 nM after 5 mins by DiD dye-based confocal microscopic analysis in presence of alpha1 adrenergic receptor antagonist tamsulosin; type: cell-based; conditions: HEK293-A
Outline: (§7)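 Transfected HEK293A cells expressing α1A-AR or α1D-AR were incubated with the probe, DiD and tamsulosin as competing α1-AR antagonist for 5 min at 37 °C. Fluorescence labelling was imaged by confocal microscopy.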

[16] = biological target: T2, Alpha-1D adrenergic receptor (Homo sapiens); assay: Binding affinity to alpha-1D adrenergic receptor (unknown origin) transfected in HEK293A cells at 50 nM after 5 mins by DiD dye-based confocal microscopic analysis; type: cell-based; conditions: HEK293-A; outline: as §2
[17] = Drug uptake in HEK293A cells at 50 nM after 5 mins by DiD dye-based confocal microscopic analysis; type: ADME, cell-based; conditions: human, hek293-a, 0.05 µM; outline: as §2
[18] = biological target: T2, Alpha-1D adrenergic receptor (Homo sapiens); assay: Binding affinity to alpha-1D adrenergic receptor (unknown origin) transfected in HEK293A cells at 50 nM after 5 mins by DiD dye-based confocal microscopic analysis in presence of alpha1 adrenergic receptor antagonist tamsulosin; type: cell-based; conditions: HEK293-A; outline: as §7
[19] = biological target: T1, Alpha-1A adrenergic receptor (Homo sapiens); assay: Binding affinity to alpha-1A adrenergic receptor (unknown origin) transfected in HEK293A cells at 50 nM after 5 mins by DiD dye-based confocal microscopic analysis; type: cell-based; conditions: HEK293-A; outline: as §2
[20] = biological target: T6, Adrenergic receptor alpha-1 (Homo sapiens); assay: Binding affinity to alpha-1 adrenergic receptor in human PC3 cells at 1 uM measured 30 mins post wash out by fluorescence assay; type: cell-based; conditions: PC-3; outline: as §6
[21] = biological target: T1, Alpha-1A adrenergic receptor (Homo sapiens); assay: Binding affinity to alpha-1A adrenergic receptor (unknown origin) transfected in HEK293A cells at 20 nM after 5 mins by DiD dye-based confocal microscopic analysis in presence of alpha1 adrenergic receptor antagonist tamsulosin; type: cell-based; conditions: HEK293-A; outline: as §7
[22] = Drug uptake in HEK293A cells at 20 nM after 5 mins by DiD dye-based confocal microscopic analysis; type: ADME, cell-based; conditions: human, hek293-a, 0.02 µM; outline: as §2
[23] = biological target: T1, Alpha-1A adrenergic receptor (Homo sapiens); assay: Binding affinity to alpha-1A adrenergic receptor (unknown origin) transfected in HEK293A cells at 20 nM after 5 mins by DiD dye-based confocal microscopic analysis; type: cell-based; conditions: HEK293-A; outline: as §2

SMILES | IC50 [5] [nM] | Ki [5] [nM] | IC50 [6] [nM] | IC50 [8] [nM] | IC50 [11] [nM] | IC50 [12] [nM] | Ki [8] [nM] | Ki [12] [nM] | also measured
COc1cc2nc(N3CCN(C(=O)c4cc5ccc(O)cc5oc4=O)CC3)nc(N)c2cc1OC | 3.9 | 2.1 | > 100000 | < 5 | > 100000 | < 5 | – | – | Activity [1]: inactive; Drug uptake [2]: Active; Drug uptake [3]: Active; Activity [4]: Active; Activity [7]: Active; Drug uptake [9]: Active; Activity [10]: inactive; Drug uptake [13]: Active
COc1cc2nc(N3CCN(C(=S)Nc4ccc(-c5c6ccc(=O)cc-6oc6cc(O)ccc56)c(C(=O)O)c4)CC3)nc(N)c2cc1OC | 8.8 | 4.7 | > 100000 | 16.3 | > 100000 | 34 | 7.3 | 20.7 | Drug uptake (HepG2): Active; Activity [14]: inactive; Activity [15]: inactive; Activity [16]: Active; Drug uptake [17]: Active; Activity [18]: inactive; Activity [19]: Active; Activity [20]: Active
CCN(CC)c1ccc2cc(-n3cc(CN4CCN(c5nc(N)c6cc(OC)c(OC)cc6n5)CC4)nn3)c(=O)oc2c1 | 52.4 | 29.9 | 17000 | 52.4 | 26000 | 45.2 | 29.9 | 27.5 | Activity [21]: inactive; Drug uptake [22]: Active; Activity [23]: Active
